Measurements from ChEMBL document CHEMBL4382192, “Discovery of a potent dual ALK and EGFR T790M inhibitor” (Eur J Med Chem, 2017).

What was measured:
[1] = target: Cyclin-G-associated kinase (Homo sapiens) (UniProt O14976); experiment: Binding affinity to wild-type human partial length GAK (G13 to Y338 residues) expressed in bacterial expression system assessed as residual binding level at 1 uM by Kinomescan method relative to control
[2] = target: Calcium/calmodulin-dependent protein kinase kinase 1 (Homo sapiens) (UniProt Q8N5S9); experiment: Binding affinity to wild-type human partial length CAMKK1 (R65 to E414 residues) expressed in bacterial expression system assessed as residual binding level at 1 uM by Kinomescan method relative to control
[3] = target: Ephrin type-A receptor 3 (Homo sapiens) (UniProt P29320); experiment: Binding affinity to wild-type human partial length EPHA3 (D604 to K889 residues) expressed in bacterial expression system assessed as residual binding level at 1 uM by Kinomescan method relative to control
[4] = system: Receptor-type tyrosine-protein kinase FLT3 (Homo sapiens), P36888 [D835V]; experiment: Binding affinity to human partial length FLT3 D835V mutant (V592 to Y969 residues) expressed in bacterial expression system assessed as residual binding level at 1 uM by Kinomescan method relative to control
Outline: (§1)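 Kinome-wide selectivity panel run by the KINOMEscan method, with the test compound at a single concentration of 1 μM. Wild-type and mutant kinases were profiled in the same screen.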

[5] = target: 3-phosphoinositide-dependent protein kinase 1 (Homo sapiens) (UniProt O15530); experiment: Binding affinity to wild-type human full length PDPK1 (M1 to Q556 residues) expressed in bacterial expression system assessed as residual binding level at 1 uM by Kinomescan method relative to control
Outline: (§2)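 Single-point kinome-wide KINOMEscan binding panel, test compound at 1 μM, run by the provider's standard protocol.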

[6] = target: Tyrosine-protein kinase JAK3 (Homo sapiens) (UniProt P52333); experiment: Binding affinity to wild-type human partial length JAK3 JH1 catalytic domain (I781 to S1124 residues) expressed in mammalian expression system assessed as residual binding level at 1 uM by Kinomescan method relative to control
[7] = target: Phosphatidylinositol 3-kinase C2 domain-containing subunit gamma (Homo sapiens) (UniProt O75747); experiment: Binding affinity to wild-type human partial length PIK3C2G (M1 to I1446 residues) expressed in mammalian expression system assessed as residual binding level at 1 uM by Kinomescan method relative to control
[8] = target: Serine/threonine-protein kinase BRSK1 (Homo sapiens) (UniProt Q8TDC3); experiment: Binding affinity to wild-type human partial length BRSK1 (M1 to E754 residues) expressed in bacterial expression system assessed as residual binding level at 1 uM by Kinomescan method relative to control
[9] = target: Ribosomal protein S6 kinase alpha-3 (Homo sapiens) (UniProt P51812); experiment: Binding affinity to wild-type human partial length C-terminal RSK2 kinase domain 2 (V402 to S715 residues) expressed in mammalian expression system assessed as residual binding level at 1 uM by Kinomescan method relative to control
[10] = Drug uptake in mouse lung at 10 mg/kg, po after 2 hrs; type: ADME, organism-based; settings: read-out: Drug uptake
[11] = target: Mitogen-activated protein kinase 1 (Homo sapiens) (UniProt P28482); experiment: Binding affinity to wild-type human full length ERK2 (M1 to S360 residues) expressed in bacterial expression system assessed as residual binding level at 1 uM by Kinomescan method relative to control; outline: as §2
[12] = target: Aurora kinase B (Homo sapiens) (UniProt Q96GD4); experiment: Binding affinity to wild-type human partial length AURKB (D25 to A303 residues) expressed in mammalian expression system assessed as residual binding level at 1 uM by Kinomescan method relative to control
[13] = target: Casein kinase II subunit alpha' (Homo sapiens) (UniProt P19784); experiment: Binding affinity to wild-type human full length CSNK2A2 (M1 to R350 residues) expressed in mammalian expression system assessed as residual binding level at 1 uM by Kinomescan method relative to control
[14] = target: Ephrin type-B receptor 2 (Homo sapiens) (UniProt P29323); experiment: Binding affinity to wild-type human partial length EPHB2 (I597 to L902 residues) expressed in bacterial expression system assessed as residual binding level at 1 uM by Kinomescan method relative to control
[15] = system: Phosphatidylinositol 4,5-bisphosphate 3-kinase catalytic subunit alpha isoform (Homo sapiens), P42336 [M1043I]; experiment: Binding affinity to human partial length PIK3CA M1043I mutant (R108 to N1068 residues) expressed in mammalian expression system assessed as residual binding level at 1 uM by Kinomescan method relative to control
[16] = target: Serine/threonine-protein kinase tousled-like 1 (Homo sapiens) (UniProt Q9UKI8); experiment: Binding affinity to wild-type human partial length TLK1 (K447 to A754 residues) expressed in bacterial expression system assessed as residual binding level at 1 uM by Kinomescan method relative to control
[17] = target: Cyclin-dependent kinase 17 (Homo sapiens) (UniProt Q00537); experiment: Binding affinity to wild-type human full length PCTK2 (M1 to F523 residues) expressed in bacterial expression system assessed as residual binding level at 1 uM by Kinomescan method relative to control; outline: as §2
[18] = target: Serine/threonine-protein kinase 25 (Homo sapiens) (UniProt O00506); experiment: Binding affinity to wild-type human partial length YSK1 (V14 to H295 residues) expressed in bacterial expression system assessed as residual binding level at 1 uM by Kinomescan method relative to control
[19] = system: Tyrosine-protein kinase ABL1 (Homo sapiens), P00519 [T315I]; experiment: Binding affinity to human non-phosphorylated ABL1 T315I mutant (S229 to K512 residues) expressed in mammalian expression system assessed as residual binding level at 1 uM by Kinomescan method relative to control; outline: as §1
[20] = target: Epidermal growth factor receptor (Homo sapiens) (UniProt P00533); experiment: Binding affinity to wild-type human partial length EGFR (R669 to V1011 residues) expressed in bacterial expression system assessed as residual binding level at 1 uM by Kinomescan method relative to control
[21] = target: Serine/threonine-protein kinase OSR1 (Homo sapiens) (UniProt O95747); experiment: Binding affinity to wild-type human full length OSR1 (M1 to S527 residues) expressed in mammalian expression system assessed as residual binding level at 1 uM by Kinomescan method relative to control; outline: as §2
[22] = target: Phosphorylase b kinase gamma catalytic chain, skeletal muscle/heart isoform (Homo sapiens) (UniProt Q16816); experiment: Binding affinity to wild-type human full length PHKG1 (M1 to Y387 residues) expressed in bacterial expression system assessed as residual binding level at 1 uM by Kinomescan method relative to control; outline: as §2
[23] = system: Receptor-type tyrosine-protein kinase FLT3 (Homo sapiens), P36888 [D835Y]; experiment: Binding affinity to human partial length FLT3 D835Y mutant (Q580 to Y969 residues) expressed in bacterial expression system assessed as residual binding level at 1 uM by Kinomescan method relative to control; outline: as §1
[24] = system: Receptor-type tyrosine-protein kinase FLT3 (Homo sapiens), P36888 [K663Q]; experiment: Binding affinity to human partial length FLT3 K663Q mutant (V592 to Y969 residues) expressed in bacterial expression system assessed as residual binding level at 1 uM by Kinomescan method relative to control; outline: as §1

What does the source list for `C=CC(=O)Nc1cc(Nc2ncc(Cl)c(Nc3ccccc3S(=O)(=O)C(C)C)n2)c(OC)cc1N(C)CCN(C)C`?
Activity [1]: 29%; Activity [2]: 2.8%; Activity [3]: 77%; Activity [4]: 2.4%; Activity [5]: 94%; Activity [6]: 0%; Activity [7]: 69%; Activity [8]: 49%; Activity [9]: 75%; concentration at 2 h [10]: 4.64 µM; Activity [11]: 68%; Activity [12]: 39%; Activity [13]: 100%; Activity [14]: 61%; Activity [15]: 84%; Activity [16]: 68%; Activity [17]: 74%; Activity [18]: 81%; Activity [19]: 0.9%; Activity [20]: 0%; Activity [21]: 16%; Activity [22]: 24%; Activity [23]: 3.6%; Activity [24]: 2.5%
